Measured values reported in ChEMBL document CHEMBL1153637, “Identification and optimisation of a novel series of pyrimidine based cyclooxygenase-2 (COX-2) inhibitors. Utilisation of a biotransformation approach” (Bioorg Med Chem Lett, 2009).
The source made the active and inactive calls. No cut-off for these calls is given here.

Tests used:
[1] = molecular target: T1, Prostaglandin G/H synthase 2 (Homo sapiens, UniProt P35354); experiment: Inhibition of human COX2 expressed in african green monkey COS cells assessed as inhibition of arachidonic acid-stimulated PGE2 production by enzyme immunoassay; type: cell-based
T1 sequence (P35354 whole entry): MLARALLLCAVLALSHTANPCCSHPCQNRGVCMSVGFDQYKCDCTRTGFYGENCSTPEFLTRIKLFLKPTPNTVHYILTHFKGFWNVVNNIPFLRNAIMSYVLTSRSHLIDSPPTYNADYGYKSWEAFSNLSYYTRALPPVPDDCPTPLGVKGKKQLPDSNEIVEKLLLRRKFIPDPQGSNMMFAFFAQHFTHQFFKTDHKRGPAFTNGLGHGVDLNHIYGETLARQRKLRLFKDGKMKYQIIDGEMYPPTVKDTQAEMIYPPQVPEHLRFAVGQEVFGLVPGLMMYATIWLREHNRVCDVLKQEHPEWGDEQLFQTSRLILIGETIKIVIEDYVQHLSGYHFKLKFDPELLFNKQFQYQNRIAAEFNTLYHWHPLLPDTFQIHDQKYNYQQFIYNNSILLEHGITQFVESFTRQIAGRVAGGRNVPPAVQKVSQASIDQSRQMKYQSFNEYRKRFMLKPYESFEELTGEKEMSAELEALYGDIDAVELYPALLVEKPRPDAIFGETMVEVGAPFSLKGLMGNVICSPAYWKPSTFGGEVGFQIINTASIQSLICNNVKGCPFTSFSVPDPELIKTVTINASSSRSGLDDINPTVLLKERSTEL

[2] = molecular target: T2, Prostaglandin G/H synthase 1 (Homo sapiens, UniProt P23219); experiment: Inhibition of human COX1 expressed in african green monkey COS cells assessed as inhibition of arachidonic acid-stimulated PGE2 production by enzyme immunoassay; type: cell-based
Homo sapiens = species: Homo sapiens; experiment: Selectivity ratio of IC50 for human COX1 to IC50 for human COX2
Procedure, shortened: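 Ratio of the COX-1 IC50 to the COX-2 IC50. Both IC50s are for inhibition of PGE2 production by COS cells stably expressing human COX-1 or human COX-2, after stimulation with arachidonic acid.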

Rattus norvegicus = species: Rattus norvegicus; experiment: Antiinflammatory activity in Freund's complete adjuvant-induced rat inflammatory pain model assessed as change in weight bearing ability on inflamed paw pretreated 1 hr before and measured 6 hrs after FCA challenge; type: functional
[3] = molecular target: T2, Prostaglandin G/H synthase 1; experiment: Inhibition of human COX1 expressed in african green monkey COS cells assessed as inhibition of arachidonic acid-stimulated PGE2 production upto 100 uM by enzyme immunoassay; type: cell-based
Procedure, shortened: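 COS cells stably expressing human COX-1 were stimulated with arachidonic acid, and PGE2 production was measured. IC50 was taken as the concentration inhibiting PGE2 output.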

T2 sequence (P23219 whole entry): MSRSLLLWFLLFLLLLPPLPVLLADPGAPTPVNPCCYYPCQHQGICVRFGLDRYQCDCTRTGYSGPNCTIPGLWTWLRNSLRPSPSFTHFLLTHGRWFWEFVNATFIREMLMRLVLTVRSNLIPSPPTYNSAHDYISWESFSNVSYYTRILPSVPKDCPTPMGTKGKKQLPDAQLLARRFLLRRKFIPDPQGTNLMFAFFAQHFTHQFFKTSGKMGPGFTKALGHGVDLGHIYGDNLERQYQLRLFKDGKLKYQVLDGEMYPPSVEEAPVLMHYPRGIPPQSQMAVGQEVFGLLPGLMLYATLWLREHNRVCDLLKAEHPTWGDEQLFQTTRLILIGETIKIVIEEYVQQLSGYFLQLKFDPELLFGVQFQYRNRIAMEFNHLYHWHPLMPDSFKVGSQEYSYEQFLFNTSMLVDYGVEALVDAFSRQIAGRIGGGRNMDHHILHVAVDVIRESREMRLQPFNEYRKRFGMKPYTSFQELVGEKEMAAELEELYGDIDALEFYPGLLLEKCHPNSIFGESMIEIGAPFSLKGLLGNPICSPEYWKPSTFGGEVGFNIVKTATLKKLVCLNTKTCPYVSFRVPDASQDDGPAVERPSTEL

Row | SMILES | IC50 [1] | IC50 [2] | Ratio IC50 (Homo sapiens) | ED50 (Rattus norvegicus) | Activity [3]
1 | CS(=O)(=O)c1ccc(-c2cnc(Cc3ccccc3)nc2-c2ccc(F)cc2)cc1 | 104 nM | > 34000 nM | > 326 | – | –
2 | CS(=O)(=O)c1ccc(-c2cnc(Cc3ccccc3O)nc2-c2ccc(F)cc2)cc1 | 43 nM | – | – | – | –
3 | CS(=O)(=O)c1ccc(-c2cnc(CCc3ccccc3)nc2-c2ccc(F)cc2)cc1 | 5260 nM | 29400 nM | 5.6 | – | –
4 | Cn1cccc1Cc1ncc(-c2ccc(S(C)(=O)=O)cc2)c(-c2ccc(F)cc2)n1 | 23 nM | 6540 nM | 284 | – | –
5 | CS(=O)(=O)c1ccc(-c2cnc(Nc3ccccc3)nc2-c2ccc(F)cc2)cc1 | 56 nM | > 100000 nM | > 1780 | – | –
6 | CS(=O)(=O)c1ccc(-c2cnc(Sc3ccccc3)nc2-c2ccc(F)cc2)cc1 | > 7200 nM | > 100000 nM | – | – | –
7 | CS(=O)(=O)c1ccc(-c2cnc(C(O)c3ccccc3)nc2-c2ccc(F)cc2)cc1 (configuration not stated) | 57 nM | – | – | 1.6 mg/kg | inactive
8 | CS(=O)(=O)c1ccc(-c2cnc(Cc3ccccc3)[n+]([O-])c2-c2ccc(F)cc2)cc1 | 717 nM | – | – | – | –
9 | CS(=O)(=O)c1ccc(-c2cnc(Oc3ccccc3)nc2-c2ccc(F)cc2)cc1 | > 4640 nM | > 100000 nM | – | – | –
10 | CS(=O)(=O)c1ccc(-c2cnc(CC3CCCCC3)nc2-c2ccc(F)cc2)cc1 | 12 nM | 2970 nM | 247 | – | –
11 | CS(=O)(=O)c1ccc(-c2cnc(Cc3ccc(F)cc3F)nc2-c2ccc(F)cc2)cc1 | 114 nM | > 52100 nM | > 457 | – | –
12 | CS(=O)(=O)c1ccc(-c2cnc(Cc3ccccn3)nc2-c2ccc(F)cc2)cc1 | 6320 nM | > 100000 nM | > 16 | – | –
13 | CS(=O)(=O)c1ccc(-c2cnc(Cc3ccc(F)cc3)nc2-c2ccc(F)cc2)cc1 | 277 nM | > 100000 nM | > 361 | – | –
14 | CC(C)c1ncc(-c2ccc(S(C)(=O)=O)cc2)c(-c2ccc(F)cc2)n1 | 1140 nM | 10000 nM | 8.8 | – | –
15 | CS(=O)(=O)c1ccc(-c2cnc(NCc3ccccc3)nc2-c2ccc(F)cc2)cc1 | 686 nM | > 100000 nM | > 145 | – | –
16 | CN(c1ccccc1)c1ncc(-c2ccc(S(C)(=O)=O)cc2)c(-c2ccc(F)cc2)n1 | 85 nM | 4340 nM | 51 | – | –
